“And” between values parts separate entries of the source, which are not always exact repeats. Equal values may be shown once.
Assays:
[1] = tested on: rat; details: ref ScienceLab.com; cited from earlier work
[2] = tested on: D3 dopamine receptor; details: transfected CHO cells; maximum 10^-5 M; ref Grundt et al., 2005; cited from earlier work
[3] = molecular target: D3 dopamine receptors (Homo sapiens, UniProt P35462); assay type: cell-based; details: transfected HEK cells; test ligand 10 nM; relative to quinpirole
D3 dopamine receptors, sequence (P35462 whole entry): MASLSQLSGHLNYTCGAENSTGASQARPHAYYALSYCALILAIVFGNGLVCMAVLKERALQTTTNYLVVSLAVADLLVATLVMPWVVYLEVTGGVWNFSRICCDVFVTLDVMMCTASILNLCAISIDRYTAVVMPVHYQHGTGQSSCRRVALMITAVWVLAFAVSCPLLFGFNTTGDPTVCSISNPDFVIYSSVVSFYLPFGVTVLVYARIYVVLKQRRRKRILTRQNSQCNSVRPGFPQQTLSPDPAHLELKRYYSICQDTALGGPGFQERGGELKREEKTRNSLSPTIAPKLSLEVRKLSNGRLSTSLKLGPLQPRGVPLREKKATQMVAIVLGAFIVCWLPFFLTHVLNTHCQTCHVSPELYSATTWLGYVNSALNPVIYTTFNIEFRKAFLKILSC

[4] = tested on: human D3 dopamine receptor; details: binding; ref Grundt et al., 2005; cited from earlier work
[5] = tested on: unilaterally lesioned rats; experiment: Rotarod test of motor performance and coordination; assay type: in vivo, rat; details: 10 mg/kg i.p.; 30 and 60 minutes post drug administration; p ≥ 0.10
[6] = tested on: unilaterally lesioned rats; experiment: Apomorphine-dependent AIMs in unilaterally lesioned rats; assay type: in vivo, rat
Outline: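 Unilaterally lesioned rats received the test compound (10 mg/kg i.p.) or vehicle, immediately followed by apomorphine 0.05 mg/kg s.c. Total AIMs scores were summed over time and expressed as percent of vehicle control, as mean ± S.E.M., n = 12. Periods analysed: 0–60, 0–40 and 50–60 min.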

[7] = tested on: unilaterally lesioned rats; experiment: Cylinder test of forelimb usage; assay type: in vivo, rat; details: PG01042 10 mg/kg with L-dopa/benserazide 8 mg/kg each
Outline: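 Unilaterally lesioned rats received saline, L-dopa plus benserazide (8 mg/kg each), or these with the test compound (10 mg/kg). In the cylinder, an observer scored which forelimb first touched the Plexiglas wall (left, right or both) during rearing. The right forelimb was contralateral to the lesion. Scoring began 12 min (5 min) and 20 min (until >13 touches/rat) post injection. Read-out was percent usage, n = 7.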

[8] = tested on: unilaterally lesioned rats; experiment: L-dopa dependent abnormal involuntary movements; assay type: in vivo, rat; details: for Normalized total AIMs score, percent relative to vehicle control: 10 mg/kg
[9] = molecular target: human D2 dopamine receptor; details: read-out: Ki at dopamine D2 receptors; ref Grundt et al., 2005; cited from earlier work
[10] = tested on: D2 dopamine receptor; details: transfected CHO cells; maximum 10^-5 M; ref Grundt et al., 2005; cited from earlier work
[11] = 10 mg/kg i.p., 0 min pretreatment, L-dopa/benserazide 8 mg/kg each, n = 12

SMILES: C[S+](C)[O-] [DMSO, dimethylsulfoxide]
- Oral acute LD50 [1]: 14500 mg/kg

SMILES: O=C(NC/C=C/CN1CCN(c2cccc(Cl)c2Cl)CC1)c1ccc(-c2ccccn2)cc1 [PG01037, (E)-N-(4-(4-(2,3-dichlorophenyl)piperazin-1-yl)but-2-enyl)-4-(pyridin-2-yl)benzamide]
- Intrinsic activity at D3 receptors, mitogenic assay [2]: antagonist
- Intrinsic activity at D3 receptors, adenylyl cyclase inhibition [3]: antagonist

SMILES: O=C(NCCCCN1CCN(c2cccc(Cl)c2Cl)CC1)c1ccc(-c2cccnc2)cc1 [PG01042, N-(4-(4-(2,3-dichlorophenyl)piperazin-1-yl)butyl)-4-(pyridin-3-yl)benzamide]
- D3 selectivity compared to the D2 dopamine receptor subtype [4]: 39 fold and > 39 fold
- Latency to fall on rotarod versus vehicle control [5]: no statistical significant difference
- Percent reduction in the total AIMs score, apomorphine-dependent ([6]; 10 mg/kg i.p. simultaneously with apomorphine 0.05 mg/kg s.c., 0 to 60 minutes, n = 12): 14.5 ± 3.0%
- Percent attenuation of the AIMs minus locomotor scores, apomorphine-dependent ([6]; PG01042 simultaneously with apomorphine 0.05 mg/kg s.c., whole time period): approximately 15%
- Intrinsic activity at D3 receptors, mitogenic assay [2]: partial agonist
- Use of right (compromised) forelimb ([7]; 12 minutes post injection, n = 7): 70.1 ± 2.3%
- Use of right paw ([7]; 20 minutes post injection): 85.0 ± 4.6%
- Intrinsic activity at D3 receptors, adenylyl cyclase inhibition [3]: agonist
- Mean reduction in the total AIMs score ([8]; 1 mg/kg i.p., 0 min pretreatment, L-dopa/benserazide 8 mg/kg each, n = 12): 8.4 ± 7.3%
- Mean reduction in the total AIMs score ([8]; 3 mg/kg i.p., 0 min pretreatment, L-dopa/benserazide 8 mg/kg each, n = 12, dose response experiment): 25.2 ± 4.4%
- Percent reduction of axial twisting AIM score [8, 11]: 78.5 ± 4.6%
- Percent reduction of forelimb movement AIM score [8, 11]: 56% and 56.0 ± 3.1%
- Percent reduction of locomotion AIM score [8, 11]: 80.4 ± 9.5%
- Percent reduction of orolingual AIM score [8, 11]: 76.5 ± 10.8%
- Precipitation of AIMs by test drug alone ([8]; 10 mg/kg i.p., during the 60 min pretreatment period before L-dopa): did not precipitate any AIMs
- Normalized total AIMs score, percent relative to vehicle control ([8]; 0 minutes pretreatment before L-dopa/benserazide 8 mg/kg): 29.4 ± 6.1%
- Normalized total AIMs score, percent relative to vehicle control ([8]; 60 minutes pretreatment before L-dopa/benserazide 8 mg/kg): 68.0 ± 8.6%
- Effect on total AIM scores versus vehicle control ([8]; PG01042 3 mg/kg simultaneously with L-dopa 8 mg/kg i.p., F(1,22) = 14.4, n = 12): significantly attenuate
- IC50 for attenuation of total AIMs score, linear regression analysis ([8]; i.p., 0 min pretreatment, doses 0 to 10 mg/kg, L-dopa/benserazide 8 mg/kg each): 6.6 mg/kg
- IC50 for attenuation of total AIMs score, one site fit ([8]; i.p., 0 min pretreatment, curve constrained to 0 and 100%, r^2 = 0.98): 5.6 mg/kg
- Ki [9]: 18.2 nM
- Intrinsic activity at D2 receptors, mitogenic assay [10]: partial agonist

SMILES: COc1ccccc1N1CCN(CCN(C(=O)C2CCCCC2)c2ccccn2)CC1 [WAY 100635, reference compound]
- Reduction in the attenuation of total AIMs score by PG01037 ([8]; WAY 100635 1 mg/kg 10 min before PG01037 3 mg/kg, L-dopa 8 mg/kg i.p.): no reduction

SMILES: Cl.O=C1CC2(CCCC2)CC(=O)N1CCCCN1CCN(c2ncccn2)CC1 [buspirone, N-[4-[4-(2-pyrimidinyl)-1-piperazinyl]butyl]-8-azaspiro[4.5]decane-7,9-dione hydrochloride, reference compound]
- %Reduction of total AIMs values ([8]; buspirone 1 mg/kg i.p. with L-dopa 8 mg/kg and benserazide 8 mg/kg, n = 12): 34.8 ± 6.2%
- Effect on total AIM scores versus vehicle control ([8]; buspirone 4 mg/kg 30 minutes prior to L-dopa 8 mg/kg i.p., p < 0.001, n = 10): significant reduction

— PMC3820002 (Neuropharmacology, 2010)
